Data from article PMC6520168 (ACS chemical neuroscience, 2019).
Entries after “also recorded” stand apart in the source; their conditions may differ. Where two headings read alike, the source gives them in different places.

Key:
[1] = target: T1, MOR (Mus musculus, UniProt P42866); assay type: cell-based; conditions: 24 h pretreatment
[2] = target: μ opioid receptor (MOR) (Mus musculus, UniProt P42866); test: [35S]-GTPγS functional assay in mMOR-CHO cell membranes; assay type: biochemical
[3] = target: human NOP receptor (Homo sapiens, UniProt P41146); test: [3H]nociceptin NOP receptor binding assay; conditions: 3 μM test ligand
Sequence of human NOP receptor (P41146 whole entry): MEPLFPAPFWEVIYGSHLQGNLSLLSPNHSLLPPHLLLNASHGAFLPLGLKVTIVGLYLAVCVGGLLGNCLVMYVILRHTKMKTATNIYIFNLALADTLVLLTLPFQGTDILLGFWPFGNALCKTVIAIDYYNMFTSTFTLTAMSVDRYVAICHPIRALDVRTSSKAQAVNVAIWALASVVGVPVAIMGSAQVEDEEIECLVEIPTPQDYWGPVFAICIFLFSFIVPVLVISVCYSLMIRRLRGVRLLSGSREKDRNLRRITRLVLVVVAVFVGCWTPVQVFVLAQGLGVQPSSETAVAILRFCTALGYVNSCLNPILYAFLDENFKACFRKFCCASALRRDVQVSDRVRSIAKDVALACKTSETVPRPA
Method in brief: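 Membranes came from CHO cells stably expressing human NOP receptor (~5 pmol/mg protein), lysed hypotonically in Tris/EDTA/PMSF (pH 7.4). Binding used 20 μg protein with 0.2 nM [3H]nociceptin in 50 mM Tris-HCl, 0.1% BSA, pH 7.4, with or without 3 μM test compound. Percent inhibition = 100% − (binding with compound − nonspecific)/(total − nonspecific) × 100%.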

[4] = target: κ opioid receptor (KOR) (Mus musculus, UniProt P33534); test: [35S]-GTPγS functional assay in mKOR-CHO cells; assay type: biochemical
Sequence of κ opioid receptor (KOR) (P33534 whole entry): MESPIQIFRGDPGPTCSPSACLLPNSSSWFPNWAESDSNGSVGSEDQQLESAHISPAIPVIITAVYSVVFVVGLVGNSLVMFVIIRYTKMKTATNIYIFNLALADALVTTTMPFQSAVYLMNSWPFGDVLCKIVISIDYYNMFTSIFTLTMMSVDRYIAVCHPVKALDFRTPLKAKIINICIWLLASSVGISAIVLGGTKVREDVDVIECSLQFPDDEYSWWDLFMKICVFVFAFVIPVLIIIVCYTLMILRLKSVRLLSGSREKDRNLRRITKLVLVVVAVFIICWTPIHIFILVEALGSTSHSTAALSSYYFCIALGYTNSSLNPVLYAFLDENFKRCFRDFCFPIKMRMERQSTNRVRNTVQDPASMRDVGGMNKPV

[5] = target: δ opioid receptor (DOR) (Mus musculus, UniProt P32300); test: [35S]-GTPγS functional assay in mDOR-CHO cells; assay type: biochemical
Sequence of δ opioid receptor (DOR) (P32300 whole entry): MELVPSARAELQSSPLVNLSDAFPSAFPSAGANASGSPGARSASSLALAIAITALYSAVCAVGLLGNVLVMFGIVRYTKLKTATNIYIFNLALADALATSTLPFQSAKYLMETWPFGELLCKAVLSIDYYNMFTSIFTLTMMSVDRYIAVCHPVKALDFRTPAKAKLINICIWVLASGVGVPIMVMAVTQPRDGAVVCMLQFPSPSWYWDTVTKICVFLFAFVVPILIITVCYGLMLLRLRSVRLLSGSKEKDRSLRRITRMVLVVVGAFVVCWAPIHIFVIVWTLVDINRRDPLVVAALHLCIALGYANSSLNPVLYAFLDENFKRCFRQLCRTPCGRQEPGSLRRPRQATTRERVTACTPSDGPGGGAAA

[6] = target: DOR; conditions: read-out: DOR Ki; cited from earlier work
[7] = system: mice; conditions: cited from earlier work
[8] = system: morphine-pelleted mice; test: Withdrawal assay in chronic morphine-pelleted mice; assay type: in vivo, mouse
[9] = target: MOR in mouse thalamus (Mus musculus, UniProt P42866); test: [35S]-GTPγS functional assay in mouse thalamus membranes; assay type: biochemical
Sequence of MOR in mouse thalamus (P42866 whole entry): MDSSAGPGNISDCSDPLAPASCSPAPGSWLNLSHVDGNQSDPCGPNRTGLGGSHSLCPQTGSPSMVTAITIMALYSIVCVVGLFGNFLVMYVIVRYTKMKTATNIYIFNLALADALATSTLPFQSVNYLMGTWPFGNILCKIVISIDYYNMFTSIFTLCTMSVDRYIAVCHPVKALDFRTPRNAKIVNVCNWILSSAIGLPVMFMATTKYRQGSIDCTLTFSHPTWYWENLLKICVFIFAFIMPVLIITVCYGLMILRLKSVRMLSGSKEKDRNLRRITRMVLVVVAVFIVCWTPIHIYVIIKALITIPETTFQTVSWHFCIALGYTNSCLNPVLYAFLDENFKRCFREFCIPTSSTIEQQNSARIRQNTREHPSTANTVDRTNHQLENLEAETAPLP

[10] = target: hMOR (Homo sapiens, UniProt P35372); test: Ca2+ flux assay in Gαqi5 transfected hMOR-CHO cells; assay type: cell-based; conditions: agonism study
Sequence of hMOR (P35372 whole entry): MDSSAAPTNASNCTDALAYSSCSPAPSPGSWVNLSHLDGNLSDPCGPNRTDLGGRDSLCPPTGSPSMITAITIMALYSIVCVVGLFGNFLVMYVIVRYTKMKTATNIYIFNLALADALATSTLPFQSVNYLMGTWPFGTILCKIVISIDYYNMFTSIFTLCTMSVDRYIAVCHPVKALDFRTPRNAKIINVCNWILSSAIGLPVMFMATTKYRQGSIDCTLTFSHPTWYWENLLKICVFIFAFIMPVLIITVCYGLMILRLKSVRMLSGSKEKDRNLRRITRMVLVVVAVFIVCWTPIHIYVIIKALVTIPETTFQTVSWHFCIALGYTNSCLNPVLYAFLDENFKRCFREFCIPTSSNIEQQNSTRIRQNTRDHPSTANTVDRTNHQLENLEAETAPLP

[11] = system: MOR in rat thalamus; conditions: cited from earlier work
[12] = target: T1, MOR; conditions: 24 h pretreatment; values previously published; cited from earlier work
[13] = target: T1, MOR; assay type: cell-based
[14] = 1 mg/kg s.c., morphine-pelleted mice
[15] = 50 mg/kg s.c., morphine-pelleted mice

T1 sequence (P42866 whole entry): as the sequence (P42866 whole entry) above
Sequence of μ opioid receptor (MOR) (P42866 whole entry): as above

O=C(N[C@H]1CC[C@@]2(O)[C@H]3Cc4ccc(O)c5c4[C@@]2(CCN3CC2CC2)[C@H]1O5)c1cccc2cc[nH]c12 [NAN, 17-cyclopropylmethyl-3,14β-dihydroxy-4,5α-epoxy-6α-(indole-7-carboxamido)morphinan]
Bmax (pmol/mg) of [3H]naloxone saturation binding after pretreatment ([1]; 1 μM): 3.92 ± 0.20 pmol/mg
Effect on the DAMGO Emax value ([2]; 5 nM coincubation, mMOR-CHO cells and thalamus): did not have any effect on the DAMGO Emax value
MOR stimulation compared to other ligands ([2]; mMOR-CHO cells): low MOR stimulation that was significantly less than DAMGO and similar to NAQ and nalbuphine
Emax ([2]; read-out: Emax (% DAMGO)): 25.5 ± 1.58%
Inhibition of [3H]-nociceptin binding to the NOP receptor [3]: did not inhibit binding; also recorded: did not show NOP binding
EC50 ([4]; KOR EC50 (nM), mKOR-CHO): 17.8 ± 3.24 nM
Emax ([4]; read-out: KOR Emax (% max of U50,488H), mKOR-CHO, relative to 5 μM U50,488H): ~74%
EC50 ([5]; DOR EC50 (nM), mDOR-CHO): 22.8 ± 3.95 nM
Emax ([5]; read-out: DOR Emax (% max of SNC80), mDOR-CHO, relative to 5 μM SNC80): ~27%
Ki [6]: 0.0137 ± 0.00139 µM
Antinociception in the tail-flick assay [7]: did not produce antinociception
Antagonism of the antinociceptive activity of morphine ([7]; mice, warm water tail immersion assay): almost completely antagonized
Escape jumps versus 1 mg/kg NTX [8, 14]: significantly less
Wet-dog shakes versus 1 mg/kg NTX [8, 14]: significantly less
Escape jumps versus 1 mg/kg NTX ([8]; 10 mg/kg s.c., morphine-pelleted mice): not significantly different
Escape jumps versus 1 mg/kg NTX [8, 15]: not significantly different
Paw tremors versus 1 mg/kg NTX [8, 15]: significantly less
Wet-dog shakes versus 1 mg/kg NTX [8, 15]: significantly less
Withdrawal signs in placebo-pelleted mice ([8]; 50 mg/kg s.c., placebo-pelleted mice, 20 min observation): did not induce any significant withdrawal signs
MOR stimulation compared to other ligands [9]: low MOR stimulation that was significantly less than DAMGO and similar to NAQ and nalbuphine
Agonism in Ca2+ flux assay [10]: no apparent agonism

O=C1CC[C@@]2(O)[C@H]3Cc4ccc(O)c5c4[C@@]2(CCN3CC2CC2)[C@H]1O5 [NTX, naltrexone]
Functional character in the rat thalamus [11]: pure antagonists

O=C(N[C@H]1CC[C@@]2(O)[C@H]3Cc4ccc(O)c5c4[C@@]2(CCN3CC2CC2)[C@H]1O5)c1cc2ccccc2cn1 [NAQ, 17-cyclopropyl-methyl-3,14β-dihydroxy-4,5α-epoxy-6α-(isoquinoline-3-carboxamido)morphinan]
Apparent increase in [3H]naloxone KD value after treatment ([1]; versus vehicle): 3.5–4 fold
Bmax (pmol/mg) of [3H]naloxone saturation binding after pretreatment [12]: 3.75 ± 0.34 pmol/mg
Change of DAMGO EC50 value after ligand pretreatment (desensitization) [13]: did not produce a significant change

C[C@@H](NC(=O)[C@@H](N)Cc1ccc(O)cc1)C(=O)NCC(=O)N(C)[C@@H](Cc1ccccc1)C(=O)NCCO [DAMGO, [D-Ala^2, N-MePhe^4, Gly-ol]-enkephalin, reference compound]
Reduction in receptor density (Bmax) ([1]; versus vehicle): ~50%
Bmax (pmol/mg) of [3H]naloxone saturation binding after pretreatment [12]: 1.49 ± 0.12 pmol/mg

Oc1ccc2c3c1O[C@H]1[C@@H](O)CC[C@@]4(O)[C@@H](C2)N(CC2CCC2)CC[C@]314 [nalbuphine]
Functional character in the rat thalamus [11]: pure antagonists
